Published values of several laboratories.
Lines come from different studies, so protocols differ.
Target: Serine/threonine-protein kinase ULK2 (ULK2, Homo sapiens, UniProt Q8IYT8)
Sequence (Q8IYT8 1-1036, as in one of the studies): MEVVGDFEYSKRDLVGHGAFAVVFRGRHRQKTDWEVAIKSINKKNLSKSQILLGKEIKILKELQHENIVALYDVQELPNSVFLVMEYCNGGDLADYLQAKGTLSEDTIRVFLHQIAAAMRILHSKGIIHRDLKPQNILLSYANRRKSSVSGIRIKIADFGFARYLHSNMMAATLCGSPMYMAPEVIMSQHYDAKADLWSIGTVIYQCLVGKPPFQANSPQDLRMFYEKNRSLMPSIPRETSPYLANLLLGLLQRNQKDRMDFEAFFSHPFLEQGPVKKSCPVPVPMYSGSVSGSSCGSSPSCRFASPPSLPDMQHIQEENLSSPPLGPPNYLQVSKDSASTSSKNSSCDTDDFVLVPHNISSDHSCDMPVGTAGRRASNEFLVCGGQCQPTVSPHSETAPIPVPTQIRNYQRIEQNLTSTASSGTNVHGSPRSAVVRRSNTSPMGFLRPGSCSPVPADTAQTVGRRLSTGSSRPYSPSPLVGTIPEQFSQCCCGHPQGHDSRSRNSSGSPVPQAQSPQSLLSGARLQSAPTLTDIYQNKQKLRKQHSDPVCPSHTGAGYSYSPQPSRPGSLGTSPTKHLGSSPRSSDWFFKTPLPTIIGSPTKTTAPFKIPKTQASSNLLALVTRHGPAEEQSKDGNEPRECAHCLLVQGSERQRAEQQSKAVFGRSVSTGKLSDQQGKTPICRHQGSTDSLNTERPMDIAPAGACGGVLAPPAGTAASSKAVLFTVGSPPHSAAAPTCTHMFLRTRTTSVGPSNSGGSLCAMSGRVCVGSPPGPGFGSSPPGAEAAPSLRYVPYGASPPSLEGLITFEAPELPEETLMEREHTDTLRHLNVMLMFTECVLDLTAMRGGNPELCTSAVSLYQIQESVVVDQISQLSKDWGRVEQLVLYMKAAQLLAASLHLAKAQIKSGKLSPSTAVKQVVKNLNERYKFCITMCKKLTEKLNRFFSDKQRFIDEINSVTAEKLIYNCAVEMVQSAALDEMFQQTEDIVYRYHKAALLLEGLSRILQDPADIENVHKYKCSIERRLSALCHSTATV

SMILES	assay	conditions	endpoint	result
C=CC(=O)N1CCC([C@@H]2CCNc3c(C(N)=O)c(-c4ccc(Oc5ccccc5)cc4)nn32)CC1	enzyme activity, inhibitor	1 µM	inhibition	8%
N#Cc1ccc(NC(=O)Nc2ccccc2)cc1	cell-free assay, competition with immobilised ligand	25 µM	remaining binding	86%
COc1ccc2oc(-c3ccc4nc(N)oc4c3)c/c(=N\c3ccccc3NC(=O)CCN)c2c1	binding	1 µM	remaining binding	106%
Cc1ccc(NC(=O)c2ccnc(C(F)(F)F)c2)cc1-c1cc(OCCO)nc(N2CCOCC2)c1	binding	1 µM	remaining binding	100%
C=CC(=O)N1CCC[C@@H](n2nc(-c3ccc(Oc4ccccc4)cc3)c3c(N)ncnc32)C1	enzyme activity, inhibitor	1 µM	inhibition	13%
C#Cc1cc(-c2cc(Nc3nc(N[C@@H](C)c4ccc(F)cn4)ncc3Cl)n[nH]2)ccc1C=O	enzyme activity, inhibitor	0.2 µM	inhibition	5.21%
CN1CCN(C(=O)c2ccc(NC(=O)Nc3ccc(N(C)c4ccnc(Nc5ccc(CS(C)(=O)=O)cc5)n4)cc3)cc2)CC1	binding	1 µM	remaining binding	78%
CCCCC(=O)Nc1ccc(-c2ccc3ncn(CCC)c(=O)c3c2)cn1	binding, competition with immobilised ligand	0.5 µM	remaining binding	100%
